Compound activity: PubChem, Broad Institute
PGC1a acetyl inh: inhibitors of PGC1a acetylation signal, primary screen, cell-based, U2OS, AlphaScreen, inhibitor mode | 350,000 compounds, 0.17% hits | AlphaScreen anti-acetyl-lysine; with virally co-expressed GCN5 acetyltransferase | inhibition, % at 15.6 µM;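 active means every replicate shows inhibition of at least 40%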;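 further: 0% = neutral control wells and 100% = positive control wells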
FGF22 binding-1: binders of human FGF22 protein, primary screen, FGF22 synaptogenesis inhibitor project, biophysical, thermal shift, single point; 340,000 compounds, 1.5% hits; recombinant FGF22 thermal shift, SYPRO orange fluorescence; percent of sucrose octasulfate shift, DMSO zero; Fibroblast growth factor 22 (Homo sapiens), Q9HCT0; AID 651658, 2012; activity (Tm shift, normalised), % at 9.99 µM;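 active means mean Tm shift, scaled 0 neutral to 100 positive control, at about 1.3% or above, every replicate too, limit read from the data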
Target sequence (Q9HCT0 whole entry, looked up): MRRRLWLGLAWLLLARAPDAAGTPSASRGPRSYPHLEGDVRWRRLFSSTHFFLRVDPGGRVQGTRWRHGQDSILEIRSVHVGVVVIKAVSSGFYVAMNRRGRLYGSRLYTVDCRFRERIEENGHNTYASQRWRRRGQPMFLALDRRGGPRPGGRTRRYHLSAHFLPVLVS
EWS-Fli inh: EWS/Fli-driven NR0B1 reporter inhibitors, primary screen, A673 cells, NR0B1 luciferase, luminescence, MLPCN library; 350,000 compounds, 0.67% hits; inhibition, % at 12.6 µM; viability-normalised;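 active means mean inhibition of at least 50% after viability correction, with every replicate also passing that limit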;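 further: firefly luciferase signal divided by Alamar Blue viability fluorescence both relative to DMSO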
PAX8 reporter: inhibitors of PAX8-driven TPO luciferase reporter, primary screen, RMG-I cells, single concentration; SteadyGlo, 24 h; 360,000 compounds, 1.2% hits; inhibition, % at 12.6 µM;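 active means mean replicate inhibition at least 60% with every replicate also reaching 60%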;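 further: luciferase light reporting Pax8 driven TPO promoter activity; plate controls were median of neutral control wells for no effect and mitoxantrone controls for full effect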
FN deposit inh: inhibitors of fibronectin matrix deposition, primary screen, AH1F cells, Alexa488-fibronectin fluorescence, plate reader. AH1F fibroblasts, overnight. inhibition, % at 12.6 µM. 350,000 compounds, 0.086% hits;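 active means mean inhibition across replicates of 30% or more, regardless of how many single replicates reach that level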;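 further: positive control wells lacked labelled fibronectin entirely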
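Schedule: 1 h cell adhesion before compound, then overnight fibronectin incubation; test system: AH1F fibroblast monolayer depositing Alexa488-labelled fibronectin into matrix; quantity: 10000 AH1F cells per well; probe or stimulus: fluorescent fibronectin at 24 nM final; signal: fluorescence, ex 485 nm, em 525 nm; evaluation: percent inhibition as loss of matrix-bound fibronectin fluorescence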
Env fusion inh: inhibitors of HIV-1 Env-driven cell-cell fusion, primary screen, HeLa-JRFL effector, CEM21 target cells, luciferase; inhibition, % at 12.3 µM; AID 651610, 2012; 360,000 compounds, 1.1% hits;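 active means mean replicate inhibition score of at least 50 and every replicate individually at or above 50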;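 further: 0% = plate neutral controls and 100% = maraviroc near 300 nM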
FGF22 binding-2: binders of human FGF22 protein, dose response, FGF22 synaptogenesis inhibitor project, biophysical, thermal shift, cherry-pick retest | 1,000 compounds, 2% hits | thermal shift activity, °C (ΔTm) at 38 µM | shares compounds with FGF22 binding-1 | recombinant FGF22 thermal shift, SYPRO orange fluorescence;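 active means fitted rise in melting shift crosses a set limit at or below the top valid dose tested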
SYPRO no-protein: compound-only thermal shift signal without protein, dose response, artefact control for FGF22 binder project, biochemical, cherry-picked samples, RT-PCR instrument; shares compounds with FGF22 binding-1; compound-only SYPRO orange thermal shift counter-screen, no protein; AC50, µM (doses to about 38 µM); 1,000 compounds, 2% hits;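 active means rising signal whose fitted curve reaches the 0.54 level within the top valid dose, showing a melting point, actives reach about 13 µM in these data; inactive means the rest, including activity in the opposite direction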; further: value is where the raw curve crosses a fixed level and not half-maximal
Numbers without * were called inactive; ! = a repeat was not active; [ ] = remark or other dose. Rows were chosen to be rich in hits. Some 3.1% of all compounds tested hit in one or more screens of this group.

Screening COc1ccc(NC(=O)N(C)C[C@@H]2Oc3ccc(NC(=O)NC(C)C)cc3CC(=O)N([C@H](C)CO)C[C@@H]2C)cc1 returned PGC1a acetyl inh 12, FGF22 binding-1 15*!, EWS-Fli inh -14, PAX8 reporter 2, FN deposit inh -4, Env fusion inh -13, FGF22 binding-2 0.077 and SYPRO no-protein inactive.
Screening Cc1cc(O)c(C(=O)/C=C/c2cccc([N+](=O)[O-])c2)c(=O)o1 returned PGC1a acetyl inh 4, FGF22 binding-1 0, EWS-Fli inh 1, PAX8 reporter 0, FN deposit inh -1 and Env fusion inh 3.
`COc1ccc(S(=O)(=O)N(C)C[C@@H]2Oc3ccc(NC(=O)CCCCCC(=O)Nc4ccccc4N)cc3CC(=O)N([C@@H](C)CO)C[C@H]2C)cc1` gave PGC1a acetyl inh 1, FGF22 binding-1 0, EWS-Fli inh 16, PAX8 reporter -29 and Env fusion inh 8[16.7 µM].
O=[N+]([O-])c1ccc(Cl)c(S(=O)(=O)Nc2ccc(S(=O)(=O)N3CCOCC3)cc2)c1 was read as FGF22 binding-1 2.2*, EWS-Fli inh 7, PAX8 reporter 8, FN deposit inh -2, Env fusion inh 11, FGF22 binding-2 0.15 and SYPRO no-protein inactive.
Cc1cc(C(=O)Nc2cccc3ccccc23)n(-c2ccccc2)n1 was read as PGC1a acetyl inh -3, FGF22 binding-1 3.2*, EWS-Fli inh 9, PAX8 reporter -7, FN deposit inh 2, Env fusion inh 3, FGF22 binding-2 0.14 and SYPRO no-protein inactive.
O=C(C[C@@H]1CC[C@H]2[C@@H](COC[C@@H](O)CN2Cc2cc(F)ccc2F)O1)NCc1ccc(F)cc1 was read as PGC1a acetyl inh -4, FGF22 binding-1 2.4*, EWS-Fli inh 1, PAX8 reporter -19, FN deposit inh 5, FGF22 binding-2 -0.061[42 µM] and SYPRO no-protein inactive.
Screening CCOc1ccc(NS(=O)(=O)c2ccc(C(=O)NNC(=O)c3ccccc3O)cc2)cc1 returned FGF22 binding-1 1.4*, EWS-Fli inh 15, PAX8 reporter 42, FN deposit inh 8, FGF22 binding-2 0.018 and SYPRO no-protein inactive.
O=C(c1cc(=O)c2ccccc2o1)N1CCN(c2ccccc2F)CC1 was read as PGC1a acetyl inh 2, FGF22 binding-1 0, EWS-Fli inh -25, PAX8 reporter 6, FN deposit inh -12 and Env fusion inh 2.
`C[C@H](CO)N1C[C@H](C)[C@@H](CN(C)Cc2ccncc2)Oc2ccc(NS(=O)(=O)c3cccs3)cc2CC1=O` gave PGC1a acetyl inh 2, FGF22 binding-1 1, EWS-Fli inh -2, PAX8 reporter -1 and Env fusion inh 10[16.7 µM].
`CCCCCCCCN1C(=O)[C@@H](CC(=O)NCCCOCCCC)C[C@@]2(C(=O)OC)C1=C[C@H](C(C)(C)C)O[C@@H]2C` gave FGF22 binding-1 0, EWS-Fli inh 18, PAX8 reporter -10, FN deposit inh 5 and Env fusion inh 28.
`CN=C1NN=C(c2cc(C)n(-c3c(C)n(C)n(-c4ccccc4)c3=O)c2C)CS1` gave PGC1a acetyl inh 15, FGF22 binding-1 1.6*, EWS-Fli inh 8, PAX8 reporter 15, FN deposit inh -4, Env fusion inh -13, FGF22 binding-2 0.13 and SYPRO no-protein inactive.
COc1ccc(CN(C)C[C@H]2OCCCC[C@H](C)Oc3ccc(NC(=O)Nc4ccc(C(F)(F)F)cc4)cc3C(=O)N([C@H](C)CO)C[C@H]2C)cc1 was read as PGC1a acetyl inh -12, FGF22 binding-1 0, EWS-Fli inh inconclusive, PAX8 reporter 102* and Env fusion inh 31[16.7 µM].
`O=C(Nc1ccc(Cl)cc1)N[C@@H]1CC[C@@H](CCNC(=O)c2ccccc2F)O[C@@H]1CO` gave PGC1a acetyl inh -1, FGF22 binding-1 0, EWS-Fli inh -4, PAX8 reporter 7, FN deposit inh 4 and Env fusion inh 21[16.7 µM].
O=C(/C=C/c1ccccc1)Nc1cc(C(=O)O)cc(C(=O)O)c1 was read as PGC1a acetyl inh 0, FGF22 binding-1 1, EWS-Fli inh 3, PAX8 reporter -13, FN deposit inh 5 and Env fusion inh -4.
Screening O=c1cnc2ccccc2n1Cc1ccc(Br)cc1 returned PGC1a acetyl inh -9, FGF22 binding-1 0, EWS-Fli inh -89, PAX8 reporter -62, FN deposit inh 1 and Env fusion inh -13.
For CS(=O)(=O)N1CC2(C1)[C@@H](c1ccccc1)[C@@H](CO)N2Cc1ccc(F)cc1 the results were PGC1a acetyl inh -6, FGF22 binding-1 1.9*, EWS-Fli inh -3, FGF22 binding-2 0.087[42 µM] and SYPRO no-protein inactive.
`CCN(CC)S(=O)(=O)c1ccc(Oc2ccccc2OC)cc1` gave PGC1a acetyl inh -15, FGF22 binding-1 0, EWS-Fli inh -2, PAX8 reporter -18, FN deposit inh -1 and Env fusion inh 14.
O=C(C[C@H]1CC[C@H]2[C@@H](COC[C@@H](O)CN2C(=O)C2CC2)O1)NCc1ccncc1 was read as PGC1a acetyl inh -4, FGF22 binding-1 6.3*, EWS-Fli inh 3, PAX8 reporter 2, FN deposit inh -8, FGF22 binding-2 0.012[42 µM] and SYPRO no-protein inactive.
For COc1ccc(NC(=O)C2(C)Cc3c(-c4cccc(NC(C)=O)c4)ccnc3O2)cn1 (stereo unspecified) the results were PGC1a acetyl inh -58, FGF22 binding-1 0, EWS-Fli inh 59*, FN deposit inh -5 and Env fusion inh -115.
O=C(N[C@H]1CC[C@H](CCn2cc(C3(O)CCCC3)nn2)O[C@@H]1CO)C1CCCCC1 was read as PGC1a acetyl inh 5, FGF22 binding-1 1.8*, EWS-Fli inh 29, PAX8 reporter 2, Env fusion inh 0[16.7 µM], FGF22 binding-2 0.027[42 µM] and SYPRO no-protein inactive.
Screening COc1ccc2c3c([nH]c2c1)[C@H](CO)N(Cc1cc(F)ccc1F)CC31CN(C(C)=O)C1 returned PGC1a acetyl inh 8, FGF22 binding-1 0, EWS-Fli inh -7 and PAX8 reporter -22.
CCOc1c2ccc(C(=O)NCc3ccc(OC(F)(F)F)cc3)cc2nn1CC was read as PGC1a acetyl inh -7, FGF22 binding-1 0, EWS-Fli inh -5, PAX8 reporter 5, FN deposit inh 1 and Env fusion inh -13.
Screening C[C@H]1CN([C@@H](C)CO)S(=O)(=O)c2ccc(C#CC3CC3)cc2O[C@@H]1CN(C)Cc1ccccc1F returned PGC1a acetyl inh -12, FGF22 binding-1 0, EWS-Fli inh 24, FN deposit inh -21 and Env fusion inh 18[16.7 µM].
COCC(=O)N1C[C@H]2[C@@H](c3ccccc31)[C@H](CO)N2C(=O)Nc1ccccc1F was read as PGC1a acetyl inh -2, FGF22 binding-1 1.5*, EWS-Fli inh 2, PAX8 reporter 6, FGF22 binding-2 -0.044 and SYPRO no-protein inactive.
